PG9 binder: small molecules binding HIV-1 gp120 antibody PG9; TR-FRET gp120-PG9 antibody binding; inhibition, % at 6.7 µM; actives 0.43% (n = 360,000); AID 624416; in the data active = inhibition above about 8.5%
Rev-erbA mod: Rev-erb alpha (human) modulation. P20393. Rev-erbα–FITC-DNA binding, fluorescence polarization, 90 min. activity, % at 10 µM. actives 0.79% (n = 370,000);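 active = activity above about 14%, limit read from the data; passing the limit was not always enough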
Target sequence (P20393 whole entry, looked up): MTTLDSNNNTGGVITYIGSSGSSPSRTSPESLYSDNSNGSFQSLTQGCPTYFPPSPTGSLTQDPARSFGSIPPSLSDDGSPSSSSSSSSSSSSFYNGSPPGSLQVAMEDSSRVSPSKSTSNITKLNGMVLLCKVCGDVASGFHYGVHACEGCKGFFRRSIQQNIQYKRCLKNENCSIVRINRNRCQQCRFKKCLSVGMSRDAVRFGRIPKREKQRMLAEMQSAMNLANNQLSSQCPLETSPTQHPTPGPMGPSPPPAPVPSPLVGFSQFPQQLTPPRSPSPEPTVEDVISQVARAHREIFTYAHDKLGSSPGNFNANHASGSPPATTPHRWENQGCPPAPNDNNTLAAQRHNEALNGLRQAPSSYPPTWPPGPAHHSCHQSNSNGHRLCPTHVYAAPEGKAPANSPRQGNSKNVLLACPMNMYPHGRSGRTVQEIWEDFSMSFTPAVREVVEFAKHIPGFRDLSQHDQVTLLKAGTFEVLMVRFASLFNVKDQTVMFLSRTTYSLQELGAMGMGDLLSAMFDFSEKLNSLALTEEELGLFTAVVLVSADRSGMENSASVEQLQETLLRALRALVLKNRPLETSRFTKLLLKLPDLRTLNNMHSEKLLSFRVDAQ
NR2E3 ag-1: human photoreceptor-specific nuclear receptor agonism | Q9Y5X4 | CHO-S Gal4-NCOR/VP16-NR2E3 two-hybrid, luciferase | inhibition of corepressor binding, % at 3.98 µM | actives 0.35% (n = 360,000);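 active = inhibition above the mean of all tested compounds plus 3 SD, cut at about 70% in these data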;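 note: higher means lower luciferase signal from less NR2E3 corepressor binding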
NR2E3 ag-2: agonists of human nuclear receptor NR2E3; Q9Y5X4; GST-NR2E3/biotin-RetCOR TR-FRET, 1536-well; inhibition of corepressor binding, % at 4.78 µM; actives 0.12% (n = 320,000); AID 2300;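 active = percent inhibition above the cutoff of mean plus 3 SD of all tested compounds, set per screening campaign, cut at about 20% in these data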
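Test system: GST-NR2E3 and biotin-RetCOR proteins | Quantity: 1.35 nM GST-tagged NR2E3 final | Medium: Tris pH 7.5 | Also added: 7 nM biotin-RetCOR | Dosing: Compound at 4.8 µM, single dose | Timing: 5 h at 4 °C | Detection: Time-resolved FRET | Read-out basis: Percent inhibition | Benchmarks: Biotin wells as high control, 0.6% DMSO wells as low control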
GalR3 antagonist: antagonists of human GalR3; AID 651719; actives 0.44% (n = 360,000); HEK293 GalR3-CNG cAMP membrane potential fluorescence; galR3 body fused to GalR1 C-terminus; inhibition, % at 3 µM;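 active = inhibition above the screen-wide average plus 3 SD, cut at about 13% in these data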;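 note: forskolin and galanin both at EC90 stimulate the cells; cAMP rise reported by CNG channel membrane potential dye signal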
NR2E3 ag conf: NR2E3 agonism confirmed in two-hybrid assay. shares compounds with NR2E3 ag-1. inhibition, % at 3.98 µM. CHO-S mammalian two-hybrid NR2E3-NCOR, luciferase luminescence. actives 51% (n = 2,300);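 active = average inhibition above a cutoff equal to the mean inhibition of all tested compounds plus one SD, cut at about 70% in these data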
VP16 counter: reduces GAL4-VP16 reporter signal in NR2E3 counterscreen; actives 29% (n = 2,300); CHO-S GAL4-VP16 luciferase reporter, luminescence; AID 624379; inhibition, % at 3.98 µM; shares compounds with NR2E3 ag-1;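 active = mean inhibition above a cutoff equal to the average over all tested compounds plus one standard deviation, cut at about 70% in these data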;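 note: luciferase from a UAS reporter driven by GAL4-VP16 transactivation; higher means less reporter light so more repression of VP16 activity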
Each line names hits and unclear results; the compound was inactive in the other large screens (follow-up assays come after a bar, where shown). Rows were chosen to be rich in hits. Some 1.8% of all compounds tested hit in one or more screens of this group.

Cc1ccc2nc(-c3ccccn3)c(NC3CCCC3)n2c1	none | NR2E3 ag conf inactive | VP16 counter inactive
CC1=NN(C(N)=S)C(=O)C1N=Nc1c(Cl)cc([N+](=O)[O-])cc1Cl (centres undefined)	NR2E3 ag-1 83 | NR2E3 ag conf inactive | VP16 counter inactive
COc1ccc(CNC(=O)CCNS(=O)(=O)c2ccc3[nH]c(=O)oc3c2)cc1	none (no result: PG9 binder, NR2E3 ag-1, NR2E3 ag-2, GalR3 antagonist)
C=CCN1C[C@@H](COCc2ccccc2)Oc2cccc(F)c2S1(=O)=O	none (no result: PG9 binder, NR2E3 ag-1, NR2E3 ag-2, GalR3 antagonist)
COc1cccc(C(=O)N[C@H](C(=O)N2CCC[C@H]2C(=O)NCCc2ccccc2Cl)c2ccccc2)c1	none (no result: NR2E3 ag-1, NR2E3 ag-2)
CCOC(=O)[C@@]12CCCC=C1N(CCc1ccc(Cl)cc1)C(=O)[C@H]2CC(=O)NCc1ccc(OC)c(OC)c1	none (no result: PG9 binder, NR2E3 ag-1, NR2E3 ag-2, GalR3 antagonist)
Oc1ccccc1/C=N/NC(=S)NC1CC2CC1C1C=CCC21 (centres undefined)	none | NR2E3 ag conf inactive | VP16 counter inactive
O=C(CCCN1C(=O)S/C(=C\C=C\c2ccccc2)C1=O)Nc1ccc(O)cc1	none | NR2E3 ag conf inactive | VP16 counter inactive
Cc1ccc(CNS(=O)(=O)c2ccc3c(c2)NC(=O)C(C)S3)cc1 (centres undefined)	none | NR2E3 ag conf inactive | VP16 counter inactive
C[C@@H]1OCN(C)[C@H]2C[C@H]3c4[nH]c5cccc(-c6ccc7c(c6)OCO7)c5c4CCN3C[C@@H]12	none (no result: PG9 binder, NR2E3 ag-1, NR2E3 ag-2, GalR3 antagonist)
CCCCCCCCN1C(=O)[C@@H](CC(=O)NCCCOCCCC)C[C@@]2(C(=O)OC)C1=C[C@H](COCc1ccccc1)O[C@@H]2C	none (no result: PG9 binder, NR2E3 ag-1, NR2E3 ag-2, GalR3 antagonist)
CS(=O)(=O)c1nc(-c2ccc(Br)cc2)cc(-c2ccccc2)c1C#N	none
CC(=O)N1CC(C)Sc2ccc(S(=O)(=O)NCc3ccc(F)cc3)cc21 (centres undefined)	none
CCc1ccc(-n2c(SCC(=O)Nc3cccc(S(=O)(=O)NC4=NCCCCC4)c3)nc3ccccc3c2=O)cc1	none
COc1ccc2oc(C(=O)OCC(=O)N3CCN(S(=O)(=O)c4ccccc4)CC3)c(C)c2c1	none | NR2E3 ag conf 90.1 | VP16 counter 71.5
Cc1cccc(NC(=O)CNC(=O)[C@H]2O[C@@H](n3cnc4c(N)ncnc43)[C@H](O)[C@@H]2O)c1C	none (no result: NR2E3 ag-2)
CCCOc1ccc(S(=O)(=O)NCc2ccc(OC)cc2)cc1	none | NR2E3 ag conf inactive | VP16 counter inactive
COC(=O)[C@]12C[C@H](CC(=O)NCCc3ccccc3OC)C(=O)N(Cc3cccc4ccccc34)C1=C[C@H](COCc1ccccc1)O[C@@H]2C	none (no result: PG9 binder, NR2E3 ag-1, NR2E3 ag-2, GalR3 antagonist)
Cc1ccc(-c2noc(CCC(=O)NCC3CCCO3)n2)cc1 (centres undefined)	none
O=C(CN1C(=O)c2ccccc2S1(=O)=O)c1ccc2c(c1)OCCCO2	NR2E3 ag-1 97.4 | NR2E3 ag conf 93.9 | VP16 counter 89.0
O=C(CN1C(=O)c2ccccc2S1(=O)=O)c1ccc2c(c1)OCCO2	none | NR2E3 ag conf 84.8 | VP16 counter inactive
COc1cccc(NC(=O)Nc2ccncc2)c1	none
CCC[C@H]1[C@@H](OC(=O)NCc2cccs2)CC[C@@]23CCCN2C(=O)CCC[C@@H]13	none (no result: PG9 binder, NR2E3 ag-1, NR2E3 ag-2, GalR3 antagonist)
COc1ccccc1/C=C/CN1CCC(n2nccc2NC(=O)CCc2ccccc2)CC1	none | NR2E3 ag conf inactive | VP16 counter inactive
Cc1ccc(NS(=O)(=O)c2ccc(-n3cccn3)cc2)cc1F	none | NR2E3 ag conf inactive | VP16 counter inactive
COC(=O)[C@]12C[C@H](CC(=O)N3CCN(C(=O)C4CC4)CC3)C(=O)N(Cc3ccc(Cl)cc3Cl)C1=C[C@H](C(C)(C)C)O[C@@H]2C	none (no result: PG9 binder, NR2E3 ag-1, NR2E3 ag-2, GalR3 antagonist)
COc1cccc(-c2cc(CNC(=O)[C@H]3O[C@@H](n4cnc(C(N)=O)n4)[C@H](O)[C@@H]3O)no2)c1	none (no result: NR2E3 ag-1, NR2E3 ag-2)
O=C1CC(c2cccc(Cl)c2)Cc2nc(N3CCOCC3)ncc21 (centres undefined)	none
CSCc1cc(N(C)c2ccccc2)nc(-c2ccccn2)n1	NR2E3 ag-1 108.6 | NR2E3 ag conf inactive | VP16 counter inactive
Cc1ccc(S(=O)(=O)N2CCCC2C(=O)N2CCN(c3ccccc3)CC2)cc1 (centres undefined)	none (no result: PG9 binder, NR2E3 ag-1, NR2E3 ag-2, GalR3 antagonist)

Screens: PubChem, several laboratories
